Assay results: paper PMC5817033 (Nuclear medicine and biology, 2017)
Several values for one entry are separate records, joined by “and”; a condition that tells them apart may be missing. Equal entries are not always repeated. Where two headings read alike, the source gives them in different places.

Tests used:
[1] = cited from earlier work
[2] = normal rats, mean ± SD, cited from earlier work
[3] = Ex-vivo biodistribution of ^18F-1 co-injected with ^131I-OIH in normal rats; set-up: species or system Sprague-Dawley rats; conditions: mean ± SD
[4] = pH 7, room temperature, over 23 hours after labeling
[5] = rat plasma, ultrafiltration, mean of duplicate
[6] = rat blood, mean of duplicate
[7] = rat urine collected for 10 min after i.v. injection
[8] = Thermal stability of labeling precursor by HPLC; type: physicochemical; conditions: 110 °C for 1 hour
Summary of the method: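 Tosylate labeling precursor heated at 110 °C for 1 hour. Stability is judged by comparing its HPLC chromatograms before and after heating.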

[9] = rats, 1 h post injection; cited from earlier work
[10] = cited from earlier work; remark: listed apart in the source

Row | Compound | Blood activity ([2]; 10 min after injection) | Bowel activity (intestines and stomach) ([2]; 10 min after injection) | Heart activity ([2]; 10 min after injection) | Kidney activity ([2]; 10 min after injection) | Liver activity ([2]; 10 min after injection) | Lung activity ([2]; 10 min after injection) | Spleen activity ([2]; 10 min after injection) | Urine activity ([2]; 10 min after injection) | Blood activity ([2]; 60 min after injection) | Bowel activity (intestines and stomach) ([2]; 60 min after injection) | Heart activity ([2]; 60 min after injection) | Kidney activity ([2]; 60 min after injection) | Liver activity ([2]; 60 min after injection) | Lung activity ([2]; 60 min after injection) | Spleen activity ([2]; 60 min after injection) | Urine activity ([2]; 60 min after injection) | Blood activity ([3]; 10 min after i.v. injection) | Bowel activity (intestines and stomach) ([3]; 10 min after i.v. injection) | Heart activity ([3]; 10 min after i.v. injection) | Kidney activity ([3]; 10 min after i.v. injection) | further results
1 | ^99mTc(CO)3(2-fluoroethyl)iminodiacetic acid [^99mTc-1] | 5.1 ± 0.9 %ID | 2.9 ± 0.5 %ID | 0.1 ± 0.0 %ID | 6.6 ± 2.1 %ID | 5.9 ± 0.8 %ID | 0.4 ± 0.2 %ID | 0.1 ± 0.0 %ID | 54.1 ± 7.2 %ID | 0.3 %ID and 0.3 ± 0.1 %ID | 2.9 ± 1.4 %ID | 0.0 ± 0.0 %ID | 0.7 ± 0.2 %ID | 0.8 ± 0.1 %ID | 0.1 ± 0.1 %ID | 0.1 ± 0.2 %ID | 79.2 ± 6.4 %ID | – | – | – | – | Erythrocyte uptake ([1]; rats): 20%; %Urine: urine activity as a percentage of ^131I-OIH (^99mTc/^131I-OIH ratio) ([2]; 10 min): 100 ± 4%; %Urine: urine activity as a percentage of ^131I-OIH (^99mTc/^131I-OIH ratio) ([2]; 60 min): 99 ± 2%
2 | O=C([O-])CN(CC[18F])CC(=O)[O-].[C-]#[O+].[C-]#[O+].[C-]#[O+].[Re+] [^18F-1, rhenium-tricarbonyl-N-(2-[^18F]fluoroethyl)iminodiacetic acid] | – | – | – | – | – | – | – | – | – | – | – | – | – | – | – | – | 5.2 ± 0.7 %ID | 2.1 ± 1.7 %ID | 0.1 ± 0.0 %ID | 9.4 ± 2.0 %ID | %Urine: urine activity as a percentage of ^131I-OIH (^18F/^131I-OIH ratio) ([3]; 10 min): 92% and 92 ± 14%; Bone uptake ([3]; 10 min after i.v. injection): 0.08 ± 0.01 %ID/g; Liver activity ([3]; 10 min after i.v. injection): 5.6 ± 0.3 %ID; Lung activity ([3]; 10 min after i.v. injection): 0.4 ± 0.1 %ID; Spleen activity ([3]; 10 min after i.v. injection): 0.1 ± 0.0 %ID; Urine activity ([3]; 10 min after i.v. injection): 49.3 ± 3.7 %ID; %Urine: urine activity as a percentage of ^131I-OIH (^18F/^131I-OIH ratio) ([3]; 60 min): 95% and 95 ± 5%; Blood activity ([3]; 60 min after i.v. injection): 0.3 ± 0.1 %ID; Bowel activity (intestines and stomach) ([3]; 60 min after i.v. injection): 3.9 ± 2.0 %ID; Heart activity ([3]; 60 min after i.v. injection): 0.0 ± 0.0 %ID; Kidney activity ([3]; 60 min after i.v. injection): 1.0 ± 0.7 %ID; Liver activity ([3]; 60 min after i.v. injection): 0.4 ± 0.1 %ID; Lung activity ([3]; 60 min after i.v. injection): 0.1 ± 0.1 %ID; Spleen activity ([3]; 60 min after i.v. injection): 0.0 ± 0.0 %ID; Urine activity ([3]; 60 min after i.v. injection): 80.5 ± 4.4 %ID; In vitro stability of formulated solution (HPLC) [4]: No measurable decomposition; Plasma protein binding (PPB) [5]: 87%; Erythrocyte uptake (RCB) [6]: 21%; In vivo stability: HPLC analysis of urine for metabolites [7]: only the intact parent compound
3 | rhenium-tricarbonyl-N-(2-(4-methylbenzenesulphonate)ethyl))iminodiacetic acid [Re-OTs] | – | – | – | – | – | – | – | – | – | – | – | – | – | – | – | – | – | – | – | – | Stability on heating (HPLC) [8]: stable
4 | O=C(O)CNC(=O)c1ccc([18F])cc1 [^18F-PFH, p-^18F-fluorohippuran] | – | – | – | – | – | – | – | – | – | – | – | – | – | – | – | – | – | – | – | – | Activity in blood [9]: ~ 0.3 %ID; Activity in urine [9]: ~ 81 % ID
5 | O=C(O)CNC(=O)c1ccccc1[131I] [OIH, ^131I-orthoidodohippurate] | 5.8 ± 1.0 %ID | 1.8 ± 0.2 %ID | 0.2 ± 0.0 %ID | 4.8 ± 0.8 %ID | 3.0 ± 0.9 %ID | 0.4 ± 0.1 %ID | 0.1± 0.0 %ID | 54.2 ± 9.2 %ID | 0.5 ± 0.4 %ID | 1.2 ± 0.5 %ID | 0.1 ± 0.0 %ID | 0.5 ± 0.2 %ID | 0.5 ± 0.1 %ID | 0.1 ± 0.1 %ID | 0.1 ± 0.1 %ID | 80.2 ± 5.3 %ID | 4.5 ± 0.4 %ID | 1.3 ± 0.6 %ID | 0.1 ± 0.0 %ID | 5.2 ± 1.6 %ID | Red cell uptake [1]: 35%; Liver activity ([3]; 10 min after i.v. injection): 2.8 ± 0.6 %ID; Lung activity ([3]; 10 min after i.v. injection): 0.3 ± 0.1 %ID; Spleen activity ([3]; 10 min after i.v. injection): 0.1 ± 0.0 %ID; Urine activity ([3]; 10 min after i.v. injection): 54.4 ± 6.9 %ID; Blood activity ([3]; 60 min after i.v. injection): 0.8 ± 0.1 %ID; Bowel activity (intestines and stomach) ([3]; 60 min after i.v. injection): 1.1 ± 0.2 %ID; Heart activity ([3]; 60 min after i.v. injection): 0.0 ± 0.0 %ID; Kidney activity ([3]; 60 min after i.v. injection): 1.0 ± 0.8 %ID; Liver activity ([3]; 60 min after i.v. injection): 0.6 ± 0.1 %ID; Lung activity ([3]; 60 min after i.v. injection): 0.1 ± 0.1 %ID; Spleen activity ([3]; 60 min after i.v. injection): 0.0 ± 0.0 %ID; Urine activity ([3]; 60 min after i.v. injection): 84.8 ± 3.8 %ID; Plasma protein binding [10]: 44%
